Results published in ChEMBL document CHEMBL1128486, “Farnesyl diphosphate-based inhibitors of Ras farnesyl protein transferase” (J Med Chem, 1995).

Each compound was assayed against Protein farnesyltransferase (Sus scrofa) (assay: Inhibition of pig brain farnesyl transferase). Details: read-out: I50.

| Compound | IC50 |
| --- | --- |
| CC(C)=CCC/C(C)=C/CC/C(C)=C/CNC(=O)CC(=O)O | 115 µM |
| CC(C)=CCC/C(C)=C/CC/C(C)=C/CNC(=O)CP(=O)(O)O | 41.5 µM |
| CC(C)=CCC/C(C)=C/CC/C(C)=C/CNC(=O)CCP(=O)(O)O | 4.6 µM |

What follows are compounds tested against T1, Squalene synthase (Rattus norvegicus, UniProt Q02769) (assay: Inhibition of squalene synthase). Details: read-out: I50.
T1 sequence (Q02769 whole entry): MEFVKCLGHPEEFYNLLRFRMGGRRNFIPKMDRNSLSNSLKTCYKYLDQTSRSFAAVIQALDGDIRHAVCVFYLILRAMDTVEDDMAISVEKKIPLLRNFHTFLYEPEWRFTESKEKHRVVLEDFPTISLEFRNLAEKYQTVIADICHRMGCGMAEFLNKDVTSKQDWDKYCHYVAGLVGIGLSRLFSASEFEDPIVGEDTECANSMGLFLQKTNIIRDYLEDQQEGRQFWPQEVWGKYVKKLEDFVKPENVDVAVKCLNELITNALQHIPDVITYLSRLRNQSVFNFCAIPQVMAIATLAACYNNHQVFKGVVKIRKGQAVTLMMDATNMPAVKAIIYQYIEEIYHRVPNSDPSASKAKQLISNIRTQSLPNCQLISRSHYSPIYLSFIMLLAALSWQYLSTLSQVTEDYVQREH
In short: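 Squalene synthetase was prepared from rat liver microsomes and used for I50 determination.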

| Compound | IC50 |
| --- | --- |
| CC(C)=CCC/C(C)=C/CC/C(C)=C/CNC(=O)C(CP(=O)(O)O)C(=O)O (centres undefined) | 516 µM |

These compounds were tested against Mevalonate kinase (Rattus norvegicus, UniProt P17256) (assay: Inhibition of mevalonate kinase). Details: read-out: I50.
In short: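 Mevalonate kinase was purified to homogeneity from rat liver and used for inhibition measurement.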

Sequence of Mevalonate kinase (P17256 whole entry): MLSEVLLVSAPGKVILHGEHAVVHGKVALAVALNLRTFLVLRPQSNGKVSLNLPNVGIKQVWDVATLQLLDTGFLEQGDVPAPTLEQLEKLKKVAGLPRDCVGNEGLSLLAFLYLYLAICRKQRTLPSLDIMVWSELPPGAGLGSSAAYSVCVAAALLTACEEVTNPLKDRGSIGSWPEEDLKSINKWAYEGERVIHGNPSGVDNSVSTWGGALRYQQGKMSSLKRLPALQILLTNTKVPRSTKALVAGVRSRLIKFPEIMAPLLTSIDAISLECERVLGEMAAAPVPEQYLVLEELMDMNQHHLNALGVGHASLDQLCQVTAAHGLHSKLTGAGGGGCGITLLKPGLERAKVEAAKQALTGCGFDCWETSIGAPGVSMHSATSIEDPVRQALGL

| Compound | IC50 |
| --- | --- |
| CC(C)=CCC/C(C)=C/CC/C(C)=C/CNC(=O)C(CP(=O)(O)O)C(=O)O (centres undefined) | > 200 µM |

Biological target: Protein farnesyltransferase (Sus scrofa)
Experiment: Inhibition of pig brain farnesyl transferase
Details: read-out: I50
Remark: another data set of the same source

| Compound | IC50 |
| --- | --- |
| CC(C)=CCC/C(C)=C/CC/C(C)=C/CNC(=O)C(CP(=O)(O)O)C(=O)O (centres undefined) | 75 nM |

Biological target: Protein farnesyltransferase (Sus scrofa)
Experiment: Inhibition of pig brain farnesyl transferase
Details: read-out: I50
Remark: another data set of the same source

| Compound | IC50 |
| --- | --- |
| CC(C)=CCC/C(C)=C/CC/C(C)=C/C(=O)N[C@@H](CCC(=O)O)C(=O)O | 11.5 µM |
| CC(C)=CCC/C(C)=C/CCC(C)(C)CCNC(=O)C(CP(=O)(O)O)C(=O)O (centres undefined) | 55 µM |
| CC(C)=CCC/C(C)=C/CC/C(C)=C/CCNC(=O)C(CP(=O)(O)O)C(=O)O (centres undefined) | 17.8 µM |
| CCCCCCCCCCCCNC(=O)C(CP(=O)(O)O)C(=O)O (centres undefined) | 9 µM |
| CC(C)=CCC/C(C)=C/CC/C(C)=C/CNC(=O)CCC(=O)O | 220 µM |
| CC(C)=CCC/C(C)=C/CC/C(C)=C/C(=O)N[C@@H](CP(=O)(O)O)C(=O)O | 0.25 µM |
| CC(C)=CCC/C(C)=C/CC/C(C)=C/CC(=O)N[C@@H](CP(=O)(O)O)C(=O)O | 1.7 µM |
| CC(C)=CCC/C(C)=C/CC/C(C)=C/C(=O)N[C@H](CC(=O)O)C(=O)O | 25 µM |
| CC(C)=CCC/C(C)=C/CC/C(C)=C/CC(=O)N[C@H](CP(=O)(O)O)C(=O)O | 0.05 µM |
| CC(C)=CCC/C(C)=C/CC/C(C)=C/CN(C)C(=O)C(CP(=O)(O)O)C(=O)O (centres undefined) | 0.53 µM |
| CC(C)=CCC/C(C)=C/CC/C(C)=C/C(=O)N[C@H](CP(=O)(O)O)C(=O)O | 0.5 µM |
| CC(C)=CCC/C(C)=C/CC/C(C)=C/C(=O)N[C@H](CCC(=O)O)C(=O)O | 30 µM |
| CC(C)=CCC/C(C)=C/CC/C(C)=C/C(=O)N[C@@H](CC(=O)O)C(=O)O | 12.6 µM |
